Columns and labels:
Format in all cases: ADME, organism-based
[1] = tested on: Kidney; test: Drug level in NMRI mouse kidney assessed as standard uptake value at 3.7 MBq/mL, iv after 2 mins by gamma counting; conditions: in vivo
In short: (§1)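 Male NMRI mice (30-40 g) were anaesthetised with isoflurane. Each received 0.1 mL of HPLC-purified tracer, diluted in 0.9% NaCl to 3.7 MBq/mL (ethanol ≤10%), via a tail vein. Mice were decapitated at 2 or 60 min. Organs were dissected, weighed and γ-counted with background correction. SUV = (organ cpm/organ weight)/(total recovered counts/body weight). Blood mass was taken as 7% of body mass.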

[2] = Biodistribution in NMRI mouse spleen/pancreas at 3.7 MBq/mL, iv after 2 mins by gamma counting; conditions: in vivo
In short: (§2)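 Male NMRI mice (30-40 g) under isoflurane (1.5-2.5% in oxygen) got 0.1 mL of HPLC-purified tracer diluted with 0.9% NaCl to 3.7 MBq/mL (ethanol ≤10%) via tail vein. Mice were decapitated at 2 or 60 min p.i., and organs, blood and urine were weighed and γ-counted. Values are background-corrected %ID or %ID/g, with blood mass taken as 7% of body mass.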

[3] = tested on: Cerebellum; test: Biodistribution in NMRI mouse cerebellum at 3.7 MBq/mL, iv after 60 mins by gamma counting; conditions: in vivo, 1 h; in short: as §2
[4] = Biodistribution in NMRI mouse cerebrum assessed per gram of tissue at 3.7 MBq/mL, iv after 60 mins by gamma counting; conditions: in vivo, 1 h; in short: as §2
[5] = tested on: Lung; test: Biodistribution in NMRI mouse lung at 3.7 MBq/mL, iv after 60 mins by gamma counting; conditions: in vivo, 1 h; in short: as §2
[6] = tested on: Blood; test: Drug level in NMRI mouse blood assessed as standard uptake value at 3.7 MBq/mL, iv after 2 mins by gamma counting; conditions: in vivo; in short: as §1
[7] = tested on: Liver; test: Biodistribution in NMRI mouse liver at 3.7 MBq/mL, iv after 2 mins by gamma counting; conditions: in vivo; in short: as §2
[8] = tested on: Liver; test: Biodistribution in NMRI mouse liver assessed per gram of tissue at 3.7 MBq/mL, iv after 2 mins by gamma counting; conditions: in vivo
[9] = tested on: Cerebellum; test: Drug level in NMRI mouse cerebellum assessed as standard uptake value at 3.7 MBq/mL, iv after 60 mins by gamma counting; conditions: in vivo, 1 h; in short: as §1
[10] = tested on: Lung; test: Biodistribution in NMRI mouse lung assessed per gram of tissue at 3.7 MBq/mL, iv after 2 mins by gamma counting; conditions: in vivo; in short: as §2
[11] = tested on: Heart; test: Biodistribution in NMRI mouse heart assessed per gram of tissue at 3.7 MBq/mL, iv after 2 mins by gamma counting; conditions: in vivo; in short: as §2
[12] = Drug level in NMRI mouse cerebrum assessed as standard uptake value at 3.7 MBq/mL, iv after 2 mins by gamma counting; conditions: in vivo; in short: as §1
[13] = tested on: Kidney; test: Biodistribution in NMRI mouse kidney assessed per gram of tissue at 3.7 MBq/mL, iv after 60 mins by gamma counting; conditions: in vivo, 1 h; in short: as §2
[14] = tested on: Stomach; test: Biodistribution in NMRI mouse stomach at 3.7 MBq/mL, iv after 2 mins by gamma counting; conditions: in vivo; in short: as §2
[15] = tested on: Kidney; test: Biodistribution in NMRI mouse kidney at 3.7 MBq/mL, iv after 2 mins by gamma counting; conditions: in vivo; in short: as §2
[16] = tested on: Cerebellum; test: Biodistribution in NMRI mouse cerebellum at 3.7 MBq/mL, iv after 2 mins by gamma counting; conditions: in vivo; in short: as §2
[17] = tested on: Liver; test: Biodistribution in NMRI mouse liver at 3.7 MBq/mL, iv after 60 mins by gamma counting; conditions: in vivo, 1 h; in short: as §2
[18] = tested on: Cerebellum; test: Biodistribution in NMRI mouse cerebellum assessed per gram of tissue at 3.7 MBq/mL, iv after 2 mins by gamma counting; conditions: in vivo; in short: as §2
[19] = tested on: Heart; test: Biodistribution in NMRI mouse heart at 3.7 MBq/mL, iv after 60 mins by gamma counting; conditions: in vivo, 1 h; in short: as §2
[20] = tested on: Stomach; test: Biodistribution in NMRI mouse stomach at 3.7 MBq/mL, iv after 60 mins by gamma counting; conditions: in vivo, 1 h; in short: as §2
[21] = tested on: Heart; test: Biodistribution in NMRI mouse heart assessed per gram of tissue at 3.7 MBq/mL, iv after 60 mins by gamma counting; conditions: in vivo, 1 h; in short: as §2
[22] = tested on: Liver; test: Biodistribution in NMRI mouse liver assessed per gram of tissue at 3.7 MBq/mL, iv after 60 mins by gamma counting; conditions: in vivo, 1 h; in short: as §2
[23] = tested on: Heart; test: Drug level in NMRI mouse heart assessed as standard uptake value at 3.7 MBq/mL, iv after 2 mins by gamma counting; conditions: in vivo; in short: as §1
[24] = Biodistribution in NMRI mouse cerebrum assessed per gram of tissue at 3.7 MBq/mL, iv after 2 mins by gamma counting; conditions: in vivo; in short: as §2
[25] = tested on: Blood; test: Biodistribution in NMRI mouse blood at 3.7 MBq/mL, iv after 2 mins by gamma counting; conditions: in vivo; in short: as §2
[26] = Biodistribution in NMRI mouse cerebrum at 3.7 MBq/mL, iv after 60 mins by gamma counting; conditions: in vivo, 1 h; in short: as §2
[27] = tested on: Heart; test: Drug level in NMRI mouse heart assessed as standard uptake value at 3.7 MBq/mL, iv after 60 mins by gamma counting; conditions: in vivo, 1 h; in short: as §1
[28] = tested on: Cerebellum; test: Drug level in NMRI mouse cerebellum assessed as standard uptake value at 3.7 MBq/mL, iv after 2 mins by gamma counting; conditions: in vivo; in short: as §1
[29] = tested on: Cerebellum; test: Biodistribution in NMRI mouse cerebellum assessed per gram of tissue at 3.7 MBq/mL, iv after 60 mins by gamma counting; conditions: in vivo, 1 h; in short: as §2
[30] = Drug level in NMRI mouse cerebrum assessed as standard uptake value at 3.7 MBq/mL, iv after 60 mins by gamma counting; conditions: in vivo, 1 h; in short: as §1
[31] = tested on: Intestine; test: Biodistribution in NMRI mouse intestine at 3.7 MBq/mL, iv after 60 mins by gamma counting; conditions: in vivo, 1 h; in short: as §2
[32] = Biodistribution in NMRI mouse cerebrum at 3.7 MBq/mL, iv after 2 mins by gamma counting; conditions: in vivo; in short: as §2
[33] = tested on: Liver; test: Drug level in NMRI mouse liver assessed as standard uptake value at 3.7 MBq/mL, iv after 2 mins by gamma counting; conditions: in vivo; in short: as §1
[34] = Biodistribution in NMRI mouse spleen/pancreas at 3.7 MBq/mL, iv after 60 mins by gamma counting; conditions: in vivo, 1 h; in short: as §2
[35] = tested on: Intestine; test: Biodistribution in NMRI mouse intestine at 3.7 MBq/mL, iv after 2 mins by gamma counting; conditions: in vivo; in short: as §2
[36] = tested on: Kidney; test: Biodistribution in NMRI mouse kidney assessed per gram of tissue at 3.7 MBq/mL, iv after 2 mins by gamma counting; conditions: in vivo; in short: as §2
[37] = tested on: Blood; test: Biodistribution in NMRI mouse blood assessed per gram of tissue at 3.7 MBq/mL, iv after 60 mins by gamma counting; conditions: in vivo, 1 h; in short: as §2
[38] = Biodistribution in NMRI mouse spleen/pancreas assessed per gram of tissue at 3.7 MBq/mL, iv after 60 mins by gamma counting; conditions: in vivo, 1 h; in short: as §2
[39] = tested on: Lung; test: Biodistribution in NMRI mouse lung at 3.7 MBq/mL, iv after 2 mins by gamma counting; conditions: in vivo; in short: as §2
[40] = Biodistribution in NMRI mouse urine at 3.7 MBq/mL, iv after 2 mins by gamma counting; conditions: in vivo; in short: as §2
[41] = Biodistribution in NMRI mouse urine at 3.7 MBq/mL, iv after 60 mins by gamma counting; conditions: in vivo, 1 h; in short: as §2
[42] = Drug level in NMRI mouse spleen/pancreas assessed as standard uptake value at 3.7 MBq/mL, iv after 2 mins by gamma counting; conditions: in vivo; in short: as §1
[43] = tested on: Liver; test: Drug level in NMRI mouse liver assessed as standard uptake value at 3.7 MBq/mL, iv after 60 mins by gamma counting; conditions: in vivo, 1 h; in short: as §1

**Q.** What does the source list for `[11CH3]Nc1ccc(-c2nc3ccc(O)cc3s2)cc1` [PITTSBURGH COMPOUND B]?
**A.** SUV [1]: 7.4; Drug uptake [2]: 0.6%; Drug uptake [3]: 0.03%; Drug uptake [4]: 0.6%; Drug uptake [5]: 0.3%; SUV [6]: 1.13; Drug uptake [7]: 15.6%; Drug uptake [8]: 7.9%; SUV [9]: 0.11; Drug uptake [10]: 3.6%; Drug uptake [11]: 4.2%; SUV [12]: 1.33; Drug uptake [13]: 9.1%; Drug uptake [14]: 1.1%; Drug uptake [15]: 10.3%; Drug uptake [16]: 0.17%; Drug uptake [17]: 9.8%; Drug uptake [18]: 1.6%; Drug uptake [19]: 0.3%; Drug uptake [20]: 0.3%; Drug uptake [21]: 2.1%; Drug uptake [22]: 5%; SUV [23]: 1.5; Drug uptake [24]: 3.6%; Drug uptake [25]: 7.9%; Drug uptake [26]: 0.18%; SUV [27]: 0.7; SUV [28]: 0.59; Drug uptake [29]: 0.31%; SUV [30]: 0.22; Drug uptake [31]: 42.5%; Drug uptake [32]: 1.08%; SUV [33]: 2.9; Drug uptake [34]: 0.1%; Drug uptake [35]: 12%; Drug uptake [36]: 19.9%; Drug uptake [37]: 1.1%; Drug uptake [38]: 0.7%; Drug uptake [39]: 0.9%; Drug uptake [40]: 0.2%; Drug uptake [41]: 24.4%

**Q.** With `Nc1ccc2nc(-c3ccc([18F])cc3)sc2c1` as the molecule, how does the Drug uptake [2] read?
**A.** 1.4%

**Q.** What about the Drug uptake [3] of the same molecule?
**A.** 0.17%

**Q.** And the Drug uptake [4]?
**A.** 0.97%

**Q.** What about the Drug uptake [5] of the same molecule?
**A.** 0.3%

**Q.** And the SUV [6]?
**A.** 0.8

**Q.** And the SUV [42]?
**A.** 2.2

**Q.** What about the Drug uptake [7] of the same molecule?
**A.** 39.8%

**Q.** And the Drug uptake [8]?
**A.** 20%

**Q.** What about the SUV [9] of the same molecule?
**A.** 0.42

**Q.** And the Drug uptake [10]?
**A.** 8.9%

**Q.** And the Drug uptake [11]?
**A.** 5.9%

**Q.** And the SUV [12]?
**A.** 4.47

**Q.** What about the Drug uptake [13] of the same molecule?
**A.** 1.8%

**Q.** What about the Drug uptake [14] of the same molecule?
**A.** 1.6%

**Q.** And the Drug uptake [15]?
**A.** 8.3%

**Q.** What about the Drug uptake [16] of the same molecule?
**A.** 1.74%

**Q.** What about the Drug uptake [17] of the same molecule?
**A.** 10.7%

**Q.** What about the Drug uptake [18] of the same molecule?
**A.** 15.48%

**Q.** What about the Drug uptake [19] of the same molecule?
**A.** 0.1%

**Q.** And the Drug uptake [20]?
**A.** 0.6%

**Q.** And the Drug uptake [21]?
**A.** 0.7%

**Q.** What about the Drug uptake [22] of the same molecule?
**A.** 5.6%

**Q.** What about the SUV [23] of the same molecule?
**A.** 1.9

**Q.** And the Drug uptake [24]?
**A.** 13.97%

**Q.** What about the Drug uptake [25] of the same molecule?
**A.** 5.3%

**Q.** And the Drug uptake [26]?
**A.** 0.32%

**Q.** What about the SUV [27] of the same molecule?
**A.** 0.2

**Q.** And the SUV [28]?
**A.** 4.96

**Q.** What about the Drug uptake [29] of the same molecule?
**A.** 1.34%

**Q.** And the SUV [30]?
**A.** 0.31

**Q.** What about the Drug uptake [31] of the same molecule?
**A.** 68.6%

**Q.** What about the Drug uptake [32] of the same molecule?
**A.** 4.56%

**Q.** What about the SUV [43] of the same molecule?
**A.** 1.8

**Q.** And the SUV [33]?
**A.** 6.4

**Q.** What about the Drug uptake [34] of the same molecule?
**A.** 0.3%

**Q.** And the Drug uptake [35]?
**A.** 11.1%

**Q.** What about the Drug uptake [36] of the same molecule?
**A.** 13.3%

**Q.** And the Drug uptake [37]?
**A.** 0.6%

**Q.** And the Drug uptake [38]?
**A.** 1.1%

**Q.** What about the Drug uptake [39] of the same molecule?
**A.** 2%

**Q.** What about the Drug uptake [40] of the same molecule?
**A.** 0.2%

**Q.** What about the Drug uptake [41] of the same molecule?
**A.** 4.9%
